Compound activity (PubChem BioAssay)
RanGTP-Imp inh: inhibitors of RanGTP-importin-beta interaction, primary screen, biochemical, FRET, CFP-Ran, YFP-importin-beta, homogeneous; Ran GTPase (GTP-bound) - importin-beta complex; cell-free CFP-Ran/YFP-importin-beta FRET ratio; inhibition, % (no concentration beside the values); hit rate 1.1% among 300,000;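 active = more than half of the replicate wells show a fall in the fluorescence ratio signal beyond about 16%, limit read from the data, passing the limit was not always enough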;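 also: 0% = DMSO wells and 100% = Ran loaded with GDP instead of GTP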
EBV gp42 inh: Epstein-Barr virus gp42 inhibitors, primary screen, biochemical, uHTS, fluorescence polarization | hit rate 0.42% among 220,000 | AID 1085, 2008 | inhibition, % (tested at 21.74 µM) | Fluorescence polarization binding assay, mP read-out | Glycoprotein 42 (Epstein-Barr virus (strain AG876)), Q1HVG2; in the data active = inhibition above about 50%
Runt-CBFb FRET: inhibitors of RUNX1 Runt–CBFb binding, primary screen, biochemical, FRET, Cerulean-Runt, Venus-CBFb, uHTS; Runt-related transcription factor 1 (Homo sapiens) + Core-binding factor subunit beta …; Cerulean-Runt/Venus-CBFb FRET ratio 530/480, 1 h; inhibition, % at 20 µM; hit rate 0.46% among 220,000;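 active = inhibition over about 50% at 20 µM in the single-dose screen, limit read from the data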;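 also: 0% = DMSO wells and 100% = excess unlabeled CBFb competitor control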
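test system = Cerulean-tagged RUNX1 Runt domain (FRET donor) fusion protein | reagent = Venus-CBFb binding partner, 100 nM | incubation = protein complex preformed 1 h, compound exposure 1 h, room temperature, dark | detection = FRET fluorescence | read-out basis = loss of energy transfer signal | controls = 5 µM unlabeled CBFb as full-inhibition high control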
Runt-SMMHC FRET: inhibitors of RUNX1 Runt–CBFb-SMMHC binding, primary screen, biochemical, FRET, Cerulean-Runt, Venus-CBFb-SMMHC, uHTS. Runt-related transcription factor 1 (Homo sapiens) + Core-binding factor subunit beta …. Cerulean-Runt/Venus-CBFb-SMMHC FRET ratio 530/480, 1 h. inhibition, % at 20 µM. hit rate 0.74% among 220,000. AID 1434, 2008;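 active = mean inhibition across duplicate retests at 20 µM reaching about 50%, limit read from the data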;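 also: 0% = DMSO wells and 100% = wells with excess untagged CBFb-SMMHC; inhibitors lower the FRET ratio by blocking Runt binding to CBFb-SMMHC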
LANA-H2A inh: blockers of LANA interaction with H2A/H2B – biochemical, FP readout, HTS, primary screen | Protein LANA1 (Human herpesvirus 8 type P (isolate GK18)), Q9QR71 | inhibition, % (no concentration beside the values) | hit rate 0.6% among 320,000 | AID 2629, 2010 | cell-free LANA-H2A/H2B peptide, fluorescence polarization; in the data active = inhibition mostly above about 10%, no sharp cut-off; inactive = mostly below about 6.7%
MEX-5 binding: MEX-5 zinc finger RNA-binding disruptors – biochemical, C. elegans, fluorescence polarization, MLPCN library, primary screen. MEX-5/FITC-TCR2 RNA binding; hits give low values. activity score (negative = inhibition of binding), % at 10 µM. hit rate 0.38% among 300,000;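 active = inhibition past about -25% in most replicates, and total fluorescence under double the plate's negative control median, limit read from the data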;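 also: 0% = DMSO and -100% = 5 µM competing unlabeled TCR2 RNA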
Target sequence (Q9XUB2 whole entry, looked up): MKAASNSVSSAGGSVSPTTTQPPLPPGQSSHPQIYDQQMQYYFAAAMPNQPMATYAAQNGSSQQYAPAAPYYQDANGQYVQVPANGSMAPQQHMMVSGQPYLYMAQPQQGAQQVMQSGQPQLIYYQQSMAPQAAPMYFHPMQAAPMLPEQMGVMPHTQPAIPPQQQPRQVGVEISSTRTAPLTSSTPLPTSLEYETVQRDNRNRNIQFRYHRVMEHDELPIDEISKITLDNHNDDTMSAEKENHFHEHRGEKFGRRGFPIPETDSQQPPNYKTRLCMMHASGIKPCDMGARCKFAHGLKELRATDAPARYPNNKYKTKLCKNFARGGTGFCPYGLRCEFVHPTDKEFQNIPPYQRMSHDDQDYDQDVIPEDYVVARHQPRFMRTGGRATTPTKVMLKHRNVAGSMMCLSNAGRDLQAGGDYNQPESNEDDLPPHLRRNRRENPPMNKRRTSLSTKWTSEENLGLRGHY
RUNX1 CBFb TR: inhibitors of RUNX1 Runt–CBFb binding, biochemical, TR-FRET; shares compounds with Runt-CBFb FRET; TR-FRET RUNX1 Runt domain-CBFb binding; inhibition, % at 20 µM; hit rate 20% among 480; AID 1502, 2009; in the data active = inhibition above about 40%
YIC counter: YIC intramolecular FRET probe signal interference, dose response, counter-screen for RanGTP-importin-beta inhibitor project, biochemical, fluorescence FRET. hit rate 40% among 1,000. shares compounds with RanGTP-Imp inh. IC50, µM. AID 435026, 2010. Purified YIC probe, intramolecular FRET ratio YFP/CFP;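 active = fitted half-maximal inhibitory concentration no more than tenfold above the top dose tested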
* marks the source's active call; other numbers are inactive results; i = inactive; ? = inconclusive; . = no result given; + = active, no number. The list is not random: actives were taken first. Their share in the collection is about 2.4%.

SMILES	RanGTP-Imp inh	EBV gp42 inh	Runt-CBFb FRET	Runt-SMMHC FRET	LANA-H2A inh	MEX-5 binding	YIC counter	others
Cc1nn(-c2ccccc2)c2sc(C(=O)NNC(=O)COc3cccc4ccccc34)cc12	3	-16	-4	-3	5	3	.
COc1ccc(-c2c(C)sc(NC(=O)c3ccnn3C)c2C#N)cc1	25*	-18	57*	18	-1	3	>50	RUNX1 CBFb TR=-52
NS(=O)(=O)c1ccc(N=Nc2c[nH]c(=O)c(O)c2)cc1	28*	-9	15	9	2	-89*	>50
CCOC(=O)CC(=O)CSc1nc2c(cc1C#N)CCC2	16*	-3	34	15	5	1	24*
COc1ccccc1CNC(=O)CN1C(=O)NC(c2ccccc2)(c2ccccc2)C1=O	.	.	.	.	0	.	.
CCOCCCNC(=S)NCCNc1nc2c(C)cccc2cc1C#N	21*	-4	68*	93*	-4	1	32*	RUNX1 CBFb TR=30
CC[C@@]1(C(=O)OC)N[C@H](CN(C)C(=O)NC(C)C)[C@@H]2C(=O)N(C)C(=O)[C@@H]21	.	.	.	.	-4	.	.
CC(C)OC(=O)c1c(N)n(CCCN2CCOCC2)c2nc3ccccc3nc12	25*	-11	65*	84*	8	0	31*	RUNX1 CBFb TR=32
CCOC(=O)C1CCN(C(=O)COC(=O)c2ccc3[nH]c4c(c3c2)CCCC4)CC1	19*	.	.	.	-2	-2	>50
C=CCNc1c2c(nc3nnnn13)CCCC2	2	-14	0	-2	.	0	.
Cc1ccc(S(=O)(=O)Nc2nc3ccccc3nc2NCc2ccco2)cc1	20*	18	12	36	6	2	13*
O=C(Cc1ccc([N+](=O)[O-])cc1)N/N=C/c1ccc([N+](=O)[O-])o1	3	-39	5	1	-4	1	.
Nc1c(C(=O)NCc2ccccc2)c2nc3ccccc3nc2n1-c1ccc2c(c1)OCO2	35*	-1	-8	6	-1	-2	11*
CCOC(=O)C(C)Sc1cnccn1 (configuration not stated)	-3	5	0	-2	0	-2	.
O=C(CN1CCOCC1)NCc1ccccc1Cl	7	.	.	.	8	0	.
CN1CCCN(Cc2cccc3ccccc23)CC1	22*	.	.	.	1	-2	>50
C=CCn1c(N)c(C(=O)OC(C)CC)c2nc3ccccc3nc21 (configuration not stated)	35*	15	66*	123*	.	-4	22*	RUNX1 CBFb TR=28
COc1ccc(Cl)cc1S(=O)(=O)NC(C)C(=O)NCc1ccncc1 (configuration not stated)	4	.	.	.	3	.	.
Cc1noc(C)c1-c1nnc(-c2ccc(OC(F)(F)F)cc2)o1	?	-5	-4	1	2	0	.
CCCCOC(=O)c1cccnc1	-4	-2	-1	-6	3	1	.
Cc1cc(C)n2nc(C)c(Br)c2n1	0	-10	1	1	-2	-1	.
Oc1ccc(/C=N/Nc2cc(N3CCOCC3)nc(N3CCOCC3)n2)cc1O	2	10	4	10	4	-5	.
CCn1nc(NC(=O)c2ccccn2)c2cc3cccc(C)c3nc21	38*	6	60*	39	0	2	0.86*	RUNX1 CBFb TR=-17
COc1ccc(C2NC(C(=O)O)Cc3c2[nH]c2ccccc32)cc1CN1CCN(c2ccc(F)cc2)CC1 (configuration not stated)	24*	5	8	38	2	7	8.6*
O=C(Oc1c(Br)cc(C(=S)N2CCOCC2)cc1Br)c1ccc(Cl)cc1	17*	-8	50*	24	11	1	>50	RUNX1 CBFb TR=-11
SMILES	RanGTP-Imp inh	EBV gp42 inh	Runt-CBFb FRET	Runt-SMMHC FRET	LANA-H2A inh	MEX-5 binding	YIC counter	others
CCCCn1nc(NC(=O)COC)c2cc3ccc(C)cc3nc21	5	.	.	.	-2	0	.
CC(C)CNC(=O)c1cc(=O)[nH]c2ccc(S(=O)(=O)Nc3ccc(F)cc3)cc12	0	.	.	.	4	0	.
Cc1cccc(NC(NC(=O)c2ccccn2)C(Cl)(Cl)Cl)c1 (configuration not stated)	-1	-13	1	-3	0	2	.
Cc1ccc(C)c2nc(N3CCCC3)c(C#N)cc12	51*	-9	67*	94*	6	-3	1.2*
Cc1ccc(C(=O)NNc2c3ccccc3nc3ccccc23)cc1	39*	9	73*	28	5	-5	>50	RUNX1 CBFb TR=-9
Cc1ccc(CNC(=O)c2ccc3c(=O)c(O)c(-c4ccc(C)cc4)[nH]c3c2)cc1	-14	-16	-130	-133	-1	-1	.
C[C@@H]1CCCCO[C@H](CN(C)Cc2ccc3c(c2)OCO3)[C@@H](C)CN([C@H](C)CO)C(=O)c2cc(NC(=O)CCCN(C)C)ccc2O1	.	.	.	.	.	.	>46
CN(C)Cc1c(O)ccc2c3c(c(=O)oc12)CCCCC3	20*	10	70*	136*	4	4	22*	RUNX1 CBFb TR=4
CC(O)CNc1nc2ccccc2n1CC(=O)NC12CC3CC(CC(C3)C1)C2 (configuration not stated)	22*	-20	-3	1	-3	0	>50
COCCN(C(=O)CCSc1ccc(F)cc1)c1c(N)n(Cc2ccccc2)c(=O)[nH]c1=O	.	.	.	.	-3	.	.
COc1cc(NC(=O)c2cccc(F)c2)ccc1NC(=O)c1cc2ccccc2o1	-3	.	.	.	1	2	.
Cc1cccc2cc(C(c3nnnn3Cc3ccccc3)N3CCN(c4ccccc4)CC3)c(=O)[nH]c12 (configuration not stated)	6	-11	51*	-1	4	2	.	RUNX1 CBFb TR=i
Cc1ccccc1N1CCN(C2CCCN(C(=O)c3noc4c3CCCC4)C2)CC1 (configuration not stated)	1	.	.	.	-2	0	.
COC(=O)C1=C(C)NC2=C(C(=O)CCC2)C1c1cccc(C)n1 (configuration not stated)	19*	-10	60*	132*	-1	1	31*	RUNX1 CBFb TR=4
Cc1cn2c(N)c(/C=C3\C=Nc4ccccc43)c(=O)nc2s1	3	19	-40	-53	-15	-7	.
